{"source": "PubChem BioAssay AID651654", "about": "(Broad Institute, 2012)", "note": "Out of some 360,000 compounds screened, about 740 (0.21%) were called active. Many of the other results were omitted from the sample, so actives are more common in it than they were. Values without a mark were called inactive.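 How the source made its calls: active means mean lysis activity across replicates of at least 80%, whatever share of replicates individually reach that level; inactive means mean lysis activity below 80%.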", "data": [{"assay": "Cryptococcus neoformans cell lysis inducers, primary screen, AK release luminescence, single concentration (AID 651654)", "settings": "C. neoformans lysis, adenylate kinase release luminescence, 4 h; at 15 µM; stronger effect = higher value; normalised: neutral wells 0, clomiphene wells 100", "procedure,_shortened": "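Material: C. neoformans cells | Amount: Yeast cell density of 5 × 10^6 cells/mL | Medium: Fresh YPD growth medium | Dosing: Single dose | Times: Static 4 h at 37 °C with compound, 1 h detection | Detection: AK luminescence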", "values": [{"compound": "C[C@@H]1CN([C@H](C)CO)C(=O)c2cc(NC(=O)CCCN(C)C)ccc2O[C@H]1CN(C)Cc1ccc(C(=O)O)cc1", "lysis activity": "-1.44%"}, {"compound": "C[C@H](CO)N1C[C@H](C)[C@H](CN(C)C(=O)Nc2ccc(C(F)(F)F)cc2)Oc2ccc(NC(=O)C3CC3)cc2C1=O", "lysis activity": "8.67%"}, {"compound": "CCC(=O)N(C)C[C@@H]1Oc2cc(C#C[C@H](C)O)ccc2S(=O)(=O)N([C@H](C)CO)C[C@@H]1C", "lysis activity": "-0.573%"}, {"compound": "C[C@@H]1CN([C@@H](C)CO)C(=O)c2cc(NC(=O)C3CCCCC3)ccc2O[C@@H]1CN(C)Cc1ccc(C(=O)O)cc1", "lysis activity": "-4.67%"}, {"compound": "CO[C@@H]1CN(C)C(=O)c2cc(NC(=O)C3CC3)ccc2OC[C@@H](C)N(C(=O)c2ccccc2F)C[C@@H]1C", "lysis activity": "44%"}, {"compound": "O=C(Nc1ccccc1)c1cc2ccccc2[nH]1", "lysis activity": "-9.41%"}, {"compound": "C[C@@H]1CCCCO[C@H](CN(C)C(=O)NC2CCCCC2)[C@@H](C)CN([C@H](C)CO)C(=O)c2cc(NS(C)(=O)=O)ccc2O1", "lysis activity": "3.91%"}, {"compound": "C[C@@H](NC(=O)C[C@@H]1CC[C@H](NC(=O)Cc2ccccn2)[C@H](CO)O1)c1ccccc1", "lysis activity": "-0.901%"}, {"compound": "COCC#Cc1cnc2c(c1)C(=O)N([C@@H](C)CO)C[C@H](C)[C@@H](CN(C)Cc1ccccc1)O2", "lysis activity": "-2.83%"}, {"compound": "CC(=O)N1[C@H](CN(CC2CCC2)C(=O)CN(C)C)[C@@H](c2ccccc2)[C@@H]1CO", "lysis activity": "-2.74%"}, {"compound": "COc1ccc(CN(C)C[C@@H]2OCCCC[C@H](C)Oc3ccc(NC(=O)c4ccccc4)cc3C(=O)N([C@H](C)CO)C[C@H]2C)cc1", "lysis activity": "-1.71%"}, {"compound": "OC[C@@H]1[C@@H](c2ccc(C#CC3(O)CCCC3)cc2)[C@@H]2CN(Cc3cncnc3)CCCCN12", "lysis activity": "-3.24%"}, {"compound": "CCCNC(=O)C[C@H]1C[C@@H]2c3cc(NC(=O)C4CCOCC4)ccc3O[C@@H]2[C@H](CO)O1", "lysis activity": "1.8%"}, {"compound": "CCNC(=O)C[C@@H]1CC[C@H]2[C@@H](COc3ccc(NC(=O)Cc4cccs4)cc3C(=O)N2C)O1", "lysis activity": "-1.39%"}, {"compound": "C[C@@H]1CCCCO[C@@H](CN(C)S(C)(=O)=O)[C@H](C)CN([C@@H](C)CO)C(=O)c2cc(NS(=O)(=O)c3cccs3)ccc2O1", "lysis activity": "0.965%"}, {"compound": "O=C(NCc1cccc(F)c1)[C@H]1[C@H](CO)[C@H]2Cn3c(cccc3=O)[C@@H]1N2", "lysis activity": "0.27%"}, {"compound": "Cc1noc(C)c1S(=O)(=O)Nc1ccc2c(c1)CC(=O)N([C@H](C)CO)C[C@H](C)[C@H](CN(C)S(=O)(=O)c1cn(C)cn1)O2", "lysis activity": "-4.65%"}, {"compound": "C[C@@H]1CN([C@H](C)CO)C(=O)c2cc(C#CC3CCCC3)cnc2O[C@H]1CN(C)S(C)(=O)=O", "lysis activity": "-1.11%"}, {"compound": "C[C@@H]1CN([C@@H](C)CO)C(=O)c2cc(NS(=O)(=O)c3cn(C)cn3)ccc2O[C@@H](C)CCCCO[C@@H]1CN(C)Cc1ccncc1", "lysis activity": "-2.55%"}, {"compound": "C[C@H](CO)N1C[C@H](C)[C@@H](CN(C)S(=O)(=O)c2ccc(Cl)cc2)Oc2ccc(NS(C)(=O)=O)cc2CC1=O", "lysis activity": "-5.34%"}, {"compound": "Cc1cc(C(=O)Nc2ccc3c(c2)C(=O)N(C)[C@@H]2CC[C@@H](CC(=O)NC4CCCC4)O[C@@H]2CO3)no1", "lysis activity": "1.38%"}, {"compound": "C[C@H](CO)N1C[C@H](C)[C@H](CN(C)C)Oc2c(NC(=O)C3CCOCC3)cccc2C1=O", "lysis activity": "-4.63%"}, {"compound": "COCC(=O)N(C)C[C@H]1Oc2cc(C#C[C@@H](C)O)ccc2S(=O)(=O)N([C@H](C)CO)C[C@H]1C", "lysis activity": "9.52%"}, {"compound": "CCC(=O)Nc1ccc2c(c1)C(=O)N(C)[C@H]1CC[C@H](CC(=O)NC3Cc4ccccc4C3)O[C@H]1CO2", "lysis activity": "-0.192%"}, {"compound": "Cc1noc(C)c1NC(=O)Nc1ccc2c(c1)C(=O)N([C@@H](C)CO)C[C@@H](C)[C@H](CN(C)C)O2", "lysis activity": "-2.64%"}, {"compound": "COc1cccc(S(=O)(=O)Nc2ccc3c(c2)[C@@H]2C[C@H](CC(=O)NC4CCCCC4)O[C@H](CO)[C@@H]2O3)c1", "lysis activity": "116% (active)"}, {"compound": "C[C@H](CO)N1C[C@H](C)[C@H](CN(C)C(=O)c2ccccc2)OCCCC[C@H](C)Oc2ccc(N(C)C)cc2C1=O", "lysis activity": "1.62%"}, {"compound": "CO[C@@H]1CN(C)C(=O)c2cc(NC(C)=O)ccc2OC[C@H](C)N(CC2CCCCC2)C[C@@H]1C", "lysis activity": "-3.61%"}, {"compound": "COc1cccc(S(=O)(=O)N[C@H]2CC[C@@H](CC(=O)NCc3ccc(F)cc3)O[C@@H]2CO)c1", "lysis activity": "3.95%"}, {"compound": "O=C(C[C@@H]1CC[C@@H]2[C@H](COC[C@H](O)CN2Cc2cccc(-c3ccncc3)c2)O1)N1CCOCC1", "lysis activity": "-0.0585%"}, {"compound": "Cc1cc(C(=O)Nc2ccc3c(c2)C(=O)N(C)[C@@H]2CC[C@H](CC(=O)NC4CCCC4)O[C@@H]2CO3)no1", "lysis activity": "3.44%"}, {"compound": "CN1c2ccc(C3=CCCCC3)cc2[C@H]2[C@H](CCN2S(=O)(=O)c2ccccc2)[C@@H]1CO", "lysis activity": "0.27%"}, {"compound": "CN1c2ccc(-c3ccccc3)cc2[C@H]2[C@H](CCN2C(=O)c2ccc3c(c2)OCO3)[C@H]1CO", "lysis activity": "-10.3%"}, {"compound": "CC(=O)N(C)C[C@@H]1Oc2cc(-c3cncnc3)ccc2S(=O)(=O)N([C@@H](C)CO)C[C@H]1C", "lysis activity": "0.747%"}, {"compound": "CO[C@@H]1CN(C)C(=O)c2cc(NC(=O)c3ccccc3)ccc2OC[C@@H](C)N(C(C)=O)C[C@@H]1C", "lysis activity": "-6.13%"}, {"compound": "CCN1[C@@H]2c3ccc(C4=CCCC4)c(=O)n3C[C@@H]2[C@@H](CO)[C@@H]1C(=O)NCc1ccccn1", "lysis activity": "1.37%"}, {"compound": "Cc1ccccc1CN(C)C[C@H]1OCc2cn(nn2)CCCC(=O)N([C@@H](C)CO)C[C@H]1C", "lysis activity": "96.6% (active)"}, {"compound": "CC(C)NC(=O)N[C@@H]1C=C[C@@H](CC(=O)N2CCCCC2)O[C@@H]1CO", "lysis activity": "1.39%"}, {"compound": "CCNC(=O)C[C@@H]1CC[C@H]2[C@@H](COc3ccc(NC(=O)c4ccccc4Cl)cc3C(=O)N2C)O1", "lysis activity": "13.7%"}, {"compound": "O=C(C[C@H]1CC[C@H](NC(=O)C2CCC2)[C@@H](CO)O1)Nc1nccs1", "lysis activity": "5.79%"}, {"compound": "CO[C@@H]1CN(C)C(=O)c2ccc(NC(=O)C3CC3)cc2OC[C@@H](C)N(CC2CCOCC2)C[C@H]1C", "lysis activity": "61.5%"}, {"compound": "CO[C@@H]1CN(C)C(=O)c2cc(NC(=O)C3CC3)ccc2OC[C@H](C)N(Cc2ccc(F)cc2)C[C@@H]1C", "lysis activity": "0.205%"}, {"compound": "C[C@H]1CN([C@@H](C)CO)C(=O)c2cccc(NC(=O)Nc3ccccc3)c2O[C@@H]1CN(C)S(=O)(=O)c1ccc(F)cc1", "lysis activity": "-1.52%"}, {"compound": "CO[C@@H]1CN(C)C(=O)c2cc(NC(=O)Nc3cccc(F)c3)ccc2OC[C@H](C)N(C)C[C@@H]1C", "lysis activity": "98.7% (active)"}, {"compound": "Cc1noc(C)c1NC(=O)N(C)C[C@@H]1Oc2ccc(NC(=O)Nc3cccc4ccccc34)cc2CC(=O)N([C@@H](C)CO)C[C@H]1C", "lysis activity": "41.1%"}, {"compound": "C[C@@H]1CCCCO[C@H](CN(C)C(=O)NC2CCCCC2)[C@H](C)CN([C@H](C)CO)C(=O)c2cc(NC(=O)c3ccncc3)ccc2O1", "lysis activity": "-2.46%"}, {"compound": "C[C@@H]1CN([C@@H](C)CO)C(=O)c2cc(NC(=O)CCCN(C)C)ccc2O[C@@H]1CN(C)Cc1ccncc1", "lysis activity": "5.83%"}, {"compound": "COc1cccc(S(=O)(=O)Nc2ccc3c(c2)[C@H]2C[C@H](CC(=O)N4CCCCC4)O[C@@H](CO)[C@H]2O3)c1", "lysis activity": "-2.67%"}, {"compound": "COCC(=O)Nc1ccc2c(c1)C(=O)N(C)[C@@H]1CC[C@@H](CC(=O)NCc3cccc(F)c3)O[C@@H]1CO2", "lysis activity": "1.56%"}, {"compound": "C/C=C/c1ccc([C@H]2[C@@H](CNC(=O)NC(C)C)N(C(=O)C3CCC3)[C@H]2CO)cc1", "lysis activity": "-1.4%"}, {"compound": "C[C@@H]1CN([C@H](C)CO)S(=O)(=O)c2ccc(-c3cncnc3)cc2O[C@@H]1CN(C)Cc1ccccn1", "lysis activity": "-14.8%"}, {"compound": "CCCC#Cc1cnc2c(c1)C(=O)N([C@H](C)CO)C[C@H](C)[C@H](CN(C)C(=O)c1cnccn1)O2", "lysis activity": "-1.04%"}, {"compound": "Cc1ccc(OCCCC(=O)NC(C)c2ccccc2)c(C)c1", "note": "(stereo not given)", "lysis activity": "3.6%"}, {"compound": "Cc1noc(C)c1NC(=O)Nc1ccc2c(c1)C(=O)N([C@@H](C)CO)C[C@H](C)[C@H](CN(C)CC1CCCCC1)O2", "lysis activity": "80.5% (active)"}, {"compound": "C[C@@H]1CN([C@@H](C)CO)S(=O)(=O)c2ccc(C#Cc3ccc(F)cc3)cc2O[C@@H]1CN(C)CC1CC1", "lysis activity": "0.211%"}, {"compound": "CC(C)NC(=O)N(C)C[C@H]1Oc2c(NC(=O)c3ccncc3)cccc2C(=O)N([C@@H](C)CO)C[C@H]1C", "lysis activity": "-2.5%"}, {"compound": "O=C(Nc1ccc(F)cc1)N1C[C@H]2[C@@H](c3ccccc31)[C@@H](CO)N2Cc1cocn1", "lysis activity": "94.8% (active)"}, {"compound": "C[C@H](CO)N1C[C@H](C)[C@@H](CN(C)C)Oc2cc(C#Cc3ccccc3)ccc2S1(=O)=O", "lysis activity": "0.917%"}, {"compound": "C[C@H]1CCCCO[C@H](CN(C)S(=O)(=O)c2cn(C)cn2)[C@@H](C)CN([C@@H](C)CO)C(=O)c2cc(NC(=O)C3CCCCC3)ccc2O1", "lysis activity": "-1.38%"}, {"compound": "O=C(C[C@H]1CC[C@H]2[C@@H](COC[C@H](O)CN2C(=O)Nc2ccc(Cl)cc2)O1)NCC1CC1", "lysis activity": "-8.94%"}, {"compound": "C[C@H](CO)N1C[C@H](C)[C@@H](CN(C)C(=O)C2CCOCC2)Oc2cc(-c3ccc(C(=O)N(C)C)cc3)ccc2S1(=O)=O", "lysis activity": "-2.86%"}, {"compound": "COc1cccc(NC(=O)N2CC[C@@H]3[C@@H](CO)N(C)c4ccc(-c5cccc(F)c5)cc4[C@@H]32)c1", "lysis activity": "-11.2%"}, {"compound": "C[C@@H](NC(=O)C[C@H]1C=C[C@@H](NC(=O)CN2CCOCC2)[C@@H](CO)O1)c1ccccc1", "lysis activity": "18.8%"}, {"compound": "C[C@H](CO)N1C[C@H](C)[C@H](CN(C)Cc2ccc(C(F)(F)F)cc2)Oc2c(NC(=O)C3CCOCC3)cccc2C1=O", "lysis activity": "0.0275%"}, {"compound": "CO[C@@H]1CN(C)C(=O)c2cc(NC(=O)C3CC3)ccc2OC[C@@H](C)N(Cc2ccc(F)cc2)C[C@@H]1C", "lysis activity": "1.45%"}]}]}
